Our source for the Activity and IC50 values is ChEMBL document CHEMBL1153828, “Structures of the tyrosine kinase domain of fibroblast growth factor receptor in complex with inhibitors” (Science, 1997).

The target of test [1] is T1, Platelet-derived growth factor receptor (Mus musculus) (UniProt P05622+P26618). Kind of test: Inhibition of PDGFR in mouse NIH/3T3 cells assessed as inhibition of PDGF-stimulated phospholipase C gamma phosphorylation by immunoblotting. It is filed as cell-based. The settings on record: NIH3T3. In short, it runs like this:
(§1)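 Cells were preincubated with a range of inhibitor concentrations for 5 min at 37°C, then stimulated for 5 min at 37°C: PDGF 40 ng/ml, insulin 1 μg/ml or EGF 100 ng/ml. Whole-lysate portions went directly to SDS-PAGE and anti-phosphotyrosine immunoblotting, and substrate phosphoproteins were located by position.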

Test [2] has as its target T1, Platelet-derived growth factor receptor (Mus musculus). Kind of test: Inhibition of PDGFR in mouse NIH/3T3 cells assessed as PDGF-stimulated Erk2 activation by immunoblotting. In kind it is cell-based. The settings on record: NIH3T3.
Test [3] deals with Epidermal growth factor receptor (Mus musculus) (UniProt Q01279). Kind of test: Inhibition of EGFR phosphorylation in mouse NIH/3T3 cells at 200 uM. It is filed as cell-based. The following applies: NIH3T3.
For test [4], the target named is T1, Platelet-derived growth factor receptor (Mus musculus). The test can be described thus: Inhibition of PDGFR in mouse NIH/3T3 cells assessed as inhibition of PDGF-stimulated tyrosine autophosphorylation by immunoblotting. It is filed as cell-based. The following applies: NIH3T3. In short, it runs like this:
(§2)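 Cells were preincubated with a range of inhibitor concentrations for 5 min at 37°C, then stimulated for 5 min at 37°C (unstimulated controls kept): PDGF 40 ng/ml for PDGFR, insulin 1 μg/ml for insulin receptor, EGF 100 ng/ml for EGFR. Lysates were immunoprecipitated with receptor-specific antibodies, run on SDS-PAGE and immunoblotted with anti-phosphotyrosine.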

Test [5] addresses Insulin receptor (Mus musculus) (UniProt P15208). The test can be described thus: Inhibition of insulin-stimulated insulin receptor beta subunit autophosphorylation in mouse NIHIR cells. In kind it is cell-based. In short, it runs like this:
as §2

The target is the same in test [6]. Kind of test: Inhibition of insulin receptor in mouse NIHIR cells assessed as inhibition of insulin-stimulated IRS1 phosphorylation. It is filed as cell-based. In short, it runs like this: as §1
Test [7] has as its target Epidermal growth factor receptor (Mus musculus) (UniProt Q01279). The test can be described thus: Inhibition of EGFR in mouse HER14 cells assessed as inhibition of EGF-stimulated ERK2 activation by immunoblotting. It is filed as cell-based.
Test [8] has as its target Fibroblast growth factor receptor 1 (Homo sapiens, UniProt P11362). Kind of test: Inhibition of FGFR1K autophosphorylation activity assessed as [32P] incorporation.
In test [9] the target is Epidermal growth factor receptor (Mus musculus) (UniProt Q01279). The test can be described thus: Inhibition of EGF-stimulated EGFR phosphorylation in mouse HER14 cells by immunoblotting. In kind it is cell-based. In short, it runs like this: as §2
A further test relates to NIH3T3. Kind of test: Growth inhibition of mouse NIH/3T3 cells assessed as inhibition of acidic FGF-stimulated [3H]thymidine incorporation. It is filed as functional, cell-based. In short, it runs like this:
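NIH 3T3 cells, untreated or pretreated with inhibitor at 50 μM, were stimulated with aFGF and then labeled with [3H]thymidine. Thymidine incorporation was measured after 24 hours.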

Test [10] has as its target Fibroblast growth factor receptor 1 (Mus musculus, UniProt P16092). The test can be described thus: Inhibition of acidic FGF-stimulated FGFR1 tyrosine autophosphorylation in mouse NIH/3T3 cells by immunoblotting. In kind it is cell-based, NIH3T3.
In test [11] the target is Epidermal growth factor receptor (Mus musculus) (UniProt Q01279). The test can be described thus: Inhibition of EGFR in mouse HER14 cells assessed as inhibition of EGF-stimulated Shc phosphorylation by immunoblotting. In kind it is cell-based. In short, it runs like this: as §1
Test [12] deals with Insulin receptor (Mus musculus) (UniProt P15208). Kind of test: Inhibition of insulin receptor tyrosine phosphorylation in mouse NIH3T3 cells. In kind it is cell-based. In short, it runs like this:
as §2

Test [13] addresses T1, Platelet-derived growth factor receptor (Mus musculus). Kind of test: Inhibition of PDGFR tyrosine phosphorylation in mouse NIH3T3 cells. In kind it is cell-based. In short, it runs like this:
as §2

Structures are written as SMILES. Calls of active or inactive are those of the source. No cut-off for these calls is given here.

Chain of Epidermal growth factor receptor (Mus musculus) (Q01279 whole entry): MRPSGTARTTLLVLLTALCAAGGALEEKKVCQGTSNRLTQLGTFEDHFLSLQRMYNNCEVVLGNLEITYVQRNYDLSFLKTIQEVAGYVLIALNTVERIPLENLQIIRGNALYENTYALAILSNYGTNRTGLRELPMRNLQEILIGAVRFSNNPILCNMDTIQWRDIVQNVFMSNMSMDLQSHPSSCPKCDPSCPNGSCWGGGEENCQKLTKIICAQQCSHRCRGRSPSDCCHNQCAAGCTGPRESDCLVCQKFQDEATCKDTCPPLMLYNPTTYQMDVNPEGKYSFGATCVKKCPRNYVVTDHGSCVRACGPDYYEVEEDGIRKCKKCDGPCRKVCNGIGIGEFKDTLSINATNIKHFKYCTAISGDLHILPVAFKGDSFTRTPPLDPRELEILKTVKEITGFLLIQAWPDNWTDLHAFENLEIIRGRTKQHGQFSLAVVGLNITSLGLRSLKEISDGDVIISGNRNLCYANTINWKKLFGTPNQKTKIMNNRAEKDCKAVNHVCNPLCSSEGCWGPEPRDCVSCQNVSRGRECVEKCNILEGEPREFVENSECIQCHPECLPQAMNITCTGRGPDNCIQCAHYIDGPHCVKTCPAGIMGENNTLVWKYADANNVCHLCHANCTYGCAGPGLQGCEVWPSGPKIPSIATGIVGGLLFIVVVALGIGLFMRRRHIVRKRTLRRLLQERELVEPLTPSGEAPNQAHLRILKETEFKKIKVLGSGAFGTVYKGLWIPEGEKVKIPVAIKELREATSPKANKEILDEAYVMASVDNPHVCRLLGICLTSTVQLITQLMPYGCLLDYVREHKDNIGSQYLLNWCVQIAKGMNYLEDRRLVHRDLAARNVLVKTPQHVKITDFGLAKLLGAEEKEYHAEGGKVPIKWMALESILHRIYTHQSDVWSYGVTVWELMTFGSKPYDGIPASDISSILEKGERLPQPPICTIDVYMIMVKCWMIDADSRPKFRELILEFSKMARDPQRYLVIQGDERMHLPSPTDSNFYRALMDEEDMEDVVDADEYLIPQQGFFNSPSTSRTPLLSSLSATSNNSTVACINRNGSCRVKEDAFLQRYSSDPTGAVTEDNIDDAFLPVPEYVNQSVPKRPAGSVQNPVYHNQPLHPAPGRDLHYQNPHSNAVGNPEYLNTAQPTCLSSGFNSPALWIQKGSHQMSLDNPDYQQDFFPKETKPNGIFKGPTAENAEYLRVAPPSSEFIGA
Chain of Insulin receptor (Mus musculus) (P15208 28-748 limits assumed): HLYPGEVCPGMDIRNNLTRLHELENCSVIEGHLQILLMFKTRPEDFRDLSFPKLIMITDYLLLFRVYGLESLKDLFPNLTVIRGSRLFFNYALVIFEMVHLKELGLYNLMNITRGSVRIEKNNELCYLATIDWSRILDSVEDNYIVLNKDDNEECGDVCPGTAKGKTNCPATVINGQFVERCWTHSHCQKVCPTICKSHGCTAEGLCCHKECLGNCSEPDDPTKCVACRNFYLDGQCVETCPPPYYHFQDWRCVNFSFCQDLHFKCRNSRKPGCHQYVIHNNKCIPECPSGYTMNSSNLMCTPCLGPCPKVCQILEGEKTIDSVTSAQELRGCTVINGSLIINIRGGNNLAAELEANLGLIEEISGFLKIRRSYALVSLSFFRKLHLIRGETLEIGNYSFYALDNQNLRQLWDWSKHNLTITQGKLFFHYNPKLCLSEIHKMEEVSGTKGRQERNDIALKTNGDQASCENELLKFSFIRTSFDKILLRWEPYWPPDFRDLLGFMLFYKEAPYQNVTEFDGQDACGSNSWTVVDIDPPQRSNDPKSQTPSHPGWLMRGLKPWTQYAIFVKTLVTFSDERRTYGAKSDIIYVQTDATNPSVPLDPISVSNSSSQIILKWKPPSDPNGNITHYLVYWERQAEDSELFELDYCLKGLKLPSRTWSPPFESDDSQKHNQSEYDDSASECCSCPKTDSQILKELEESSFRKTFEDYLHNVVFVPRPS
Chain of Insulin receptor (Mus musculus) (P15208 753-1372 limits assumed): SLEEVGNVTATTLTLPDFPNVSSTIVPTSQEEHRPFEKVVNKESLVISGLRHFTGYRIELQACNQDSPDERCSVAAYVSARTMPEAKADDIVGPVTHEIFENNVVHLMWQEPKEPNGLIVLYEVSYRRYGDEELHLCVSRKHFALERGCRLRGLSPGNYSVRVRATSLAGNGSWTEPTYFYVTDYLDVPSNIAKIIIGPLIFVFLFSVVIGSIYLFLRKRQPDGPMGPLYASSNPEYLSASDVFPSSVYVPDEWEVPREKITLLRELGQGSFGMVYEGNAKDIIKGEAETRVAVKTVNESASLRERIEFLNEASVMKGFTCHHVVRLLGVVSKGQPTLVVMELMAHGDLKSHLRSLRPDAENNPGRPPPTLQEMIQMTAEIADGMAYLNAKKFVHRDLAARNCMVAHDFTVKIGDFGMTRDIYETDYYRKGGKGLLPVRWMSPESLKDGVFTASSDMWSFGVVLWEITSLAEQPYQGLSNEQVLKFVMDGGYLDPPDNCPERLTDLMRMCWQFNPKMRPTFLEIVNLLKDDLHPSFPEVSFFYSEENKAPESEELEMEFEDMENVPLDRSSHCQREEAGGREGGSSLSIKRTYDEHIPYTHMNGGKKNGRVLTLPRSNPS
Chain of Fibroblast growth factor receptor 1 (Mus musculus, UniProt P16092) (P16092 whole entry): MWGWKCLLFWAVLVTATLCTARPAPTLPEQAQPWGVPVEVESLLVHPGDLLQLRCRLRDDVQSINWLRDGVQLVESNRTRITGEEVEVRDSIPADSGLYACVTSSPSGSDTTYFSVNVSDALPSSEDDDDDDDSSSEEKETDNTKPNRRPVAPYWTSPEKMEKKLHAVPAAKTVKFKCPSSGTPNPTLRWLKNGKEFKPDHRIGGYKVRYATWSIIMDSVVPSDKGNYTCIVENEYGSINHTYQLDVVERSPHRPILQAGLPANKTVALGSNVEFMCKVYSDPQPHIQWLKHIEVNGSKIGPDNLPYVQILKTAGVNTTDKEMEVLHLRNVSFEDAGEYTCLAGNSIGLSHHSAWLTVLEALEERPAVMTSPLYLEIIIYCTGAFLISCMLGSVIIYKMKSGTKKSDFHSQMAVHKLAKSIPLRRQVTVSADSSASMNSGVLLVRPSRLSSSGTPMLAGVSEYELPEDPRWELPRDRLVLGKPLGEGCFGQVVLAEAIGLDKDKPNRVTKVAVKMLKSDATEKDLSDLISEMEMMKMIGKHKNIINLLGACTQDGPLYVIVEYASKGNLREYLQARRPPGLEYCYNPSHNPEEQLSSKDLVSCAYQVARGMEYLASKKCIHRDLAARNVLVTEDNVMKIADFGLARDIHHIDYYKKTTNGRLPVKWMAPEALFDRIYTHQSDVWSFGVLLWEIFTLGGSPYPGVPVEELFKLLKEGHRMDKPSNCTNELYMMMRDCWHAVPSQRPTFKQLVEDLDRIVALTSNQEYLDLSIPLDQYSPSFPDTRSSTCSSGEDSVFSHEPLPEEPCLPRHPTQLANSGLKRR
Chain of Fibroblast growth factor receptor 1 (Homo sapiens, UniProt P11362) (P11362 whole entry): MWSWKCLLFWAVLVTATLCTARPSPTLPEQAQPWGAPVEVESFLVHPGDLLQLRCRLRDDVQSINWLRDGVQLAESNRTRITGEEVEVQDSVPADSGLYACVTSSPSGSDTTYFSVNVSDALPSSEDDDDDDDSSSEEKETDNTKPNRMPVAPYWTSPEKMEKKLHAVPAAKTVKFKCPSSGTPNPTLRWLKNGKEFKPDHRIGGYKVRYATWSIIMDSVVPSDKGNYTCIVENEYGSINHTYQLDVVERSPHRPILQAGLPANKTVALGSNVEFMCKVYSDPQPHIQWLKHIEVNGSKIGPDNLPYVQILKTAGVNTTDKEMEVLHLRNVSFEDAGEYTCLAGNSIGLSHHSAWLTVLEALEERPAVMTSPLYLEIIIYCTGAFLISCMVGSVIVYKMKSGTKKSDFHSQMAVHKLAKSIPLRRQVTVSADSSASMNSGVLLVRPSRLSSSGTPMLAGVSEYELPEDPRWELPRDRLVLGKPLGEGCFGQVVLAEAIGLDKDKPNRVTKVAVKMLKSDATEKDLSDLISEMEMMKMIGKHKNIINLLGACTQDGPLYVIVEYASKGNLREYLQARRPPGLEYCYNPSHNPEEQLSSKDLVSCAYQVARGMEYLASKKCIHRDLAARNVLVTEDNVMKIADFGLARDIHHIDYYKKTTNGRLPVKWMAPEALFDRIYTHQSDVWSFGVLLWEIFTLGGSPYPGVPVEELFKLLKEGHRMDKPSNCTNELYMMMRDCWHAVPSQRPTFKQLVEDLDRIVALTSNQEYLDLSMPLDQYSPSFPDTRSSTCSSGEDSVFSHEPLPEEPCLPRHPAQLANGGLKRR

As for `Cc1c[nH]c(/C=C2\C(=O)Nc3ccccc32)c1CCC(=O)O`, the result in test [1], in [2], in [4], in test [5], in test [6] and in test [7] was Active. Also, the outcome (in test [9]; in the test on NIH3T3; in test [11]) was Active. In addition, the outcome in [3] and in [12] was inactive. The half-inhibitory concentration (IC50) in test [8] and in test [10] was 10 µM each time.
On to `O=CN1CCN(c2ccc(/C=C3\C(=O)Nc4ccccc43)cc2)CC1`, for which the outcome in [1], in [2], in test [4], in test [5], in test [6] and in [13] was Active. Moreover, the result (with NIH3T3; in [12]) was Active. Also, the result in test [3] was inactive. The IC50 stood at 10 µM in test [8] and 20 µM in test [10].
